These results are taken from ChEMBL document CHEMBL1123065, “Sleep-inducing N-alkyl-5-[m-(trifluoromethyl)phenyl]-5-hydroxy-2-pyrrolidinones and N-alkyl-3-(trifluoromethyl)cinnamamides” (J Med Chem, 1985).

Calls of active or inactive are those of the source. No cut-off for these calls is given here.

For series [1], the system named is Mus musculus. The experiment in a line: Ability to produce neurological deficit in the rotarod test (10 mice were used per dose, ip). The series is classed as functional. In outline:
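Rotarod method of ref 10, intraperitoneal dosing, 10 mice per dose; neurological deficit scored and ND50 (mg/kg ip) derived.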
Background: The rotarod test checks motor coordination on a turning rod.

Series [2] has as its system Mus musculus. As to the kind of experiment: Effective dose against Mice ataxia, ip administration. The format is functional. In outline:
(§1)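 Mouse behaviour after ip dosing assessed by a modification of the method of ref 7; ataxia, docility and loss of righting reflex scored, 10 mice per dose, ED50 in mg/kg ip.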

The test system of series [3] is Mus musculus. The experiment in a line: Effective dose against loss of righting reflex in mice (10 mice per dose, ip). The series is classed as functional. In outline:
as §1

The subject of series [4] is Mus musculus. The experiment in a line: Ability to reinduce anesthesia (70 mg/kg, iv) following recovery of loss of righting reflex obtained with hexobarbital. The series is classed as functional.
Series [5] has as its system Monkey. The experiment in a line: Ratio of the oral dose of the test compound relative to that of methaqualone (15 mg/kg, po) to induce sleep in Cebus monkey. The format is functional. In outline:
(§2)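 Cebus monkeys restrained in chairs within sound-attenuated cubicles; dosing per os at 5:00 p.m., five channels recorded, EEG over 13.5 h, Monday–Thursday, visually scored. Each animal its own control versus last 15 control nights (intragastric carboxymethylcellulose placebo). Value is oral dose of test substance relative to methaqualone 15 mg/kg po inducing sleep in the same monkey; NA = no sleep at any dose.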

Series [6] is described as follows: Lethal dose was obtained by 2-h post administration (ip), using four male Royal Hart Wistar rats. The series is classed as toxicity, organism-based. The conditions noted are these: rat, in vivo. In outline:
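Male Royal Hart Wistar rats, 136-160 g, housed in pairs in wire cages, given compound ip; deaths read 2 h after dosing, four rats per compound; LD50 estimated by probit analysis.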

Series [7] has as its system Mus musculus. As to the kind of experiment: Effective dose against Mice docility, ip administration. The series is classed as functional. In outline: as §1
In series [8] the test system is Mus musculus. As to the kind of experiment: Anticonvulsant activity against N-sulfamoylhexahydrozepine (10 mice were used per dose, ip). The format is functional. In outline:
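Mice given compound ip, 10 per dose, then challenged with N-sulfamoylhexahydroazepine by methods of ref 9; ED50 (mg/kg ip) for protection determined.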

Series [9] is described as follows: Ratio of the oral dose of the test compound relative to that of methaqualone (15 mg/kg, po) to induce sleep in Cebus monkey;NA is Not Active. The format is functional, organism-based. In outline:
as §2

As usually defined, the ED50 is the midpoint of the dose-response relation. One may read the LD50 as the dose at which mortality reaches 50%. The compound `Cc1ccccc1-n1c(C)nc2ccccc2c1=O` [METHAQUALONE] came in with an ND50 in series [1] of 31.5 mg/kg. For the same compound, the ED50 in series [2] stood at 34.4 mg/kg; in [3] it was 39.8 mg/kg; in series [7], 35.6 mg/kg; in series [8] it was 31.5 mg/kg. Moreover, in series [4], the RD50 was 21.9 mg/kg. In addition, in series [5], the Sleep ratio is on record as 1. The LD50 at 2 h in [6] was 565 mg/kg.

On to `CCCCN1C(=O)CCC1(O)c1cccc(C(F)(F)F)c1` (configuration not stated), for which the ND50 in series [1] was greater than 200 mg/kg. Further, the ED50 in series [2] is greater than 200 mg/kg; in [3], greater than 200 mg/kg; in [7] it was greater than 200 mg/kg; in [8], 183 mg/kg. Besides, the Ratio entry in series [9] is “inactive”. Further, the RD50 in [4] came to 150 mg/kg. In series [6], this compound had an LD50 at 2 h greater than 400 mg/kg.

The compound `CNC(=O)/C=C/c1cccc(C(F)(F)F)c1` showed an ND50 in [1] of 149 mg/kg. The 50% effective dose (ED50) came to 120 mg/kg in [2], 200 mg/kg in series [3], 92.9 mg/kg in [7] and 84.1 mg/kg in [8]. The compound also showed an RD50 in series [4] of 76.3 mg/kg. The Sleep ratio in series [5] is given as 0.5. The same compound gave an LD50 at 2 h in [6] of 275 mg/kg.

Consider `O=C1CCC(O)(c2cccc(C(F)(F)F)c2)N1` (configuration not stated), for which, in [1], the ND50 is greater than 200 mg/kg. In addition, the ED50 in series [2], in series [3], in [7] and in series [8] was greater than 200 mg/kg throughout. Besides, the RD50 in [4] was 150 mg/kg. Moreover, the Sleep ratio in series [5] is 0.1. In [6], this compound registered a 50% lethal dose (LD50) at 2 h greater than 400 mg/kg.

Regarding `CN1CCN(C(=O)/C=C/c2cccc(C(F)(F)F)c2)CC1`, in series [1], the ND50 was greater than 75 mg/kg. For the same compound, the ED50 is greater than 100 mg/kg in [2], greater than 100 mg/kg in series [3], greater than 100 mg/kg in series [7] and greater than 75 mg/kg in series [8]. Besides, in [4], the RD50 was greater than 75 mg/kg. Further, in series [6], the 50% lethal dose (LD50) at 2 h was 300 mg/kg.

`CCC(O)CNC(=O)/C=C/c1cccc(C(F)(F)F)c1` (configuration not stated): in series [1], the ND50 was 57.9 mg/kg. Besides, the median effective dose (ED50) worked out at 90 mg/kg in series [2], 92.9 mg/kg in series [3], 87.5 mg/kg in series [7] and 64.4 mg/kg in series [8]. In addition, in series [9], the Ratio result was “inactive”. The compound also gave an RD50 in series [4] of 68.8 mg/kg. Also, in [6], the LD50 at 2 h is 333 mg/kg.

As for `CC(C)NC(=O)CCC(=O)c1cccc(C(F)(F)F)c1`, the ND50 in series [1] is greater than 150 mg/kg. Further, the ED50 in series [2] was greater than 200 mg/kg; in [3], greater than 200 mg/kg; in [7] it was greater than 200 mg/kg; in [8], greater than 150 mg/kg. Moreover, in series [4], the RD50 is 126.9 mg/kg. The compound further came in with an LD50 at 2 h in [6] greater than 400 mg/kg.

With `NC(=O)/C=C/c1cccc(C(F)(F)F)c1`, the ND50 in series [1] was 46.9 mg/kg. In addition, the ED50 is 42.9 mg/kg in [2], 54.5 mg/kg in series [3], 37.5 mg/kg in series [7] and 49.5 mg/kg in [8]. Further, the Ratio entry in [9] is “inactive”. The RD50 in series [4] was found to be 17.2 mg/kg. Besides, the LD50 at 2 h in series [6] was 260 mg/kg.

The compound `O=C(/C=C/c1cccc(C(F)(F)F)c1)NCCO` showed an ND50 in [1] of 115.8 mg/kg. Further, the ED50 in series [2] stood at 117 mg/kg; in [3] it was 186 mg/kg; in [7], 78.6 mg/kg; in series [8], 100 mg/kg. The compound further showed an RD50 in [4] of 66.7 mg/kg. In addition, in [6], the LD50 at 2 h was 400 mg/kg.

On to `CCCN1C(=O)CCC1(O)c1cccc(C(F)(F)F)c1` (configuration not stated), for which the ND50 in series [1] was greater than 200 mg/kg. Also, the ED50 in [2] was greater than 200 mg/kg; in series [3], 200 mg/kg; in series [7], greater than 200 mg/kg; in series [8], 150 mg/kg. In series [4], this compound came in with an RD50 of 131.9 mg/kg. Further, in series [6], the LD50 at 2 h is greater than 400 mg/kg.

`CCC(C)NC(=O)CCC(=O)c1cccc(C(F)(F)F)c1` (configuration not stated) came in with an ND50 in series [1] greater than 150 mg/kg. Moreover, the ED50 in [2], in series [3], in [7] and in series [8] was greater than 200 mg/kg in each case. Moreover, in series [4], the RD50 was greater than 50 mg/kg. In [6], this compound returned an LD50 at 2 h of 300 mg/kg.

With `O=C(CCC(=O)c1cccc(C(F)(F)F)c1)NC1CCCCC1`, in series [1], the ND50 was greater than 200 mg/kg. The ED50 in [2], in series [3], in [7] and in series [8] was greater than 200 mg/kg each time. The compound also returned an RD50 in [4] greater than 200 mg/kg. In series [6], this compound registered an LD50 at 2 h greater than 400 mg/kg.

In the case of `CNC(=O)/C=C(\C)c1cccc(C(F)(F)F)c1`, the ND50 in series [1] is greater than 75 mg/kg. Also, the ED50 in series [2] was 87.5 mg/kg; in series [3], greater than 100 mg/kg; in series [7] it was 87.5 mg/kg; in [8] it was greater than 75 mg/kg. Besides, the RD50 in series [4] turned out to be 56.3 mg/kg. Besides, in [6], the LD50 at 2 h was greater than 400 mg/kg.
